Assay outcomes (PubChem BioAssay)
C2C12 statin: protects C2C12 myotubes from simvastatin toxicity; ATP luminescence, 48 h; scaled: DMSO 0, geranylgeraniol control 100; rescue of ATP level, % at 7.49 µM; 0.78% of 330,000 active; AID 602340;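 active means mean ATP rescue above about 67%, or every replicate alone reaching that limit, limit read from the data, passing the limit was not always enough; inconclusive means no clear call, values can overlap the other calls; inactive means mean under the limit and some replicate under it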;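 further: myotubes were challenged with 10 µM simvastatin during compound exposure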
DENV2 CPE rescue: protects cells from dengue virus 2 cytopathic effect; DENV2-infected cells, cytopathic effect rescue, plate reader; CPE inhibition, % at 9.99 µM; 1.7% of 350,000 active; in the data active means CPE inhibition above about 20%, passing the limit was not always enough; inconclusive means no clear call, values can overlap the other calls; tested in BHK-21 cells;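 further: 0% = median of neutral control wells and 100% = median of positive control wells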
E-selectin induc: E-selectin induction on HUVECs; AID 686992; activation, % at 7.58 µM; HUVEC E-selectin immunofluorescence imaging; normalized: neutral wells 0, TNF-alpha wells 100; P16581; 0.37% of 260,000 active;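 active means mean E-selectin-positive cell signal at least 10% of the positive control, reached in at least 60% of replicates, without over 20% cell loss; inconclusive means no rule given, readout overlaps actives, possibly toxicity-flagged; inactive means the rest, including those meeting only one limit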
Target sequence (P16581 whole entry, looked up): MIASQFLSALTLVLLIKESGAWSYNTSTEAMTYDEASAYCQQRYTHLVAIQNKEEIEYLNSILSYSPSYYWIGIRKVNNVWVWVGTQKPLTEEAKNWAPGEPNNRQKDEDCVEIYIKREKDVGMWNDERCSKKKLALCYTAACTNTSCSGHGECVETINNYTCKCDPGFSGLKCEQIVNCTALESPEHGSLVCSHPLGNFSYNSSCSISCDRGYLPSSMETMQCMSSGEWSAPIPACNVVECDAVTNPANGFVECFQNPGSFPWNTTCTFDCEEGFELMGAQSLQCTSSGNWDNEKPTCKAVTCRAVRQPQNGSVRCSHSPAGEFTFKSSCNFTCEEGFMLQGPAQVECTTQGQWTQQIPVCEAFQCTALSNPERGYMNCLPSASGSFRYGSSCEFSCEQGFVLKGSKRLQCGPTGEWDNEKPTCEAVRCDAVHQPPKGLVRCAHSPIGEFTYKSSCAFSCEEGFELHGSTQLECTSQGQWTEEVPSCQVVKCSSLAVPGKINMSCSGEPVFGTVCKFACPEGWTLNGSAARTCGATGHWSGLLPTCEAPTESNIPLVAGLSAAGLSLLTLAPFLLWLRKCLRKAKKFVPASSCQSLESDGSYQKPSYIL
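Test system: HUVEC; input: 3,000 HUVEC/well; measured by: immunofluorescence imaging; read-out: % PE-positive cells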
* hit, by the source's call. Hits are enriched below; roughly 2.2% of the tested compounds scored in any of these assays.

CNC[C@@H]1Oc2ccc(NC(=O)Nc3ccc(C(F)(F)F)cc3)cc2CC(=O)N([C@H](C)CO)C[C@@H]1C was read as C2C12 statin 15.3, DENV2 CPE rescue 16.3 and E-selectin induc -0.1.
O=C(c1ccc(Br)cc1)C(CN1CCOCC1)c1ccccc1 (configuration not stated) was read as C2C12 statin 5.9, DENV2 CPE rescue -5.5 and E-selectin induc 1.4.
Screening COCC(=O)N1CCCCN2[C@H](CO)[C@@H](c3ccc(C#Cc4cccnc4)cc3)[C@H]2C1 returned DENV2 CPE rescue 31.7* and E-selectin induc -0.1.
Screening Cc1ccc(S(=O)(=O)N2CCCSCC2)cc1 returned C2C12 statin 113.9*.
Screening CC(C)NC(=O)Nc1ccc2c(c1)CC(=O)N([C@@H](C)CO)C[C@H](C)[C@H](CN(C)S(=O)(=O)c1cn(C)cn1)O2 returned C2C12 statin 14.9, DENV2 CPE rescue 3.8 and E-selectin induc 6.8.
For O=C(Nc1ccc2c(c1)[C@H]1C[C@@H](CC(=O)N3CCCCC3)O[C@H](CO)[C@H]1O2)NC1CCCC1 the results were C2C12 statin -1.1, DENV2 CPE rescue 56.1* and E-selectin induc 0.0.
Screening Cc1ccc(S(=O)(=O)Nc2ccc3c(c2)C(=O)N([C@H](C)CO)C[C@H](C)[C@@H](CN(C)C(=O)Nc2ccc(F)cc2)OCCCC[C@@H](C)O3)cc1 returned DENV2 CPE rescue 2.6.
NC(=O)CCc1c[nH]c2ccccc12 was read as C2C12 statin 109.1*.
Screening CCOc1ccc(CCNC(=O)CN2C(=O)NC3(CCCCCC3)C2=O)cc1OCC returned C2C12 statin 9.7 and DENV2 CPE rescue 0.0.
For Fc1ccc(CNC(=S)Nc2ccc(Cl)cc2)cc1 the results were C2C12 statin -13.5.
For CCNC(=O)c1cc2c(c(-c3cccc(-c4cc5ccccc5o4)c3)n1)[C@H](CCO)N(C(=O)NC(C)C)C2 the results were DENV2 CPE rescue 3.4 and E-selectin induc -4.0.
`CO[C@@H]1CN(C)C(=O)c2ccc(NC(=O)c3cccc(F)c3)cc2OC[C@H](C)N(C(C)=O)C[C@H]1C` gave C2C12 statin 7.9, DENV2 CPE rescue 2.3 and E-selectin induc -0.1.
Screening O=C1CSCN1c1ccccc1 returned DENV2 CPE rescue 8.5.
For C[C@H](CO)N1C[C@H](C)[C@H](CN(C)C(=O)Nc2ccccc2)OCCCC[C@H](C)Oc2ccc(NS(=O)(=O)c3ccccc3)cc2C1=O the results were DENV2 CPE rescue -0.5.
For O=C(C[C@@H]1C[C@@H]2c3cc(NC(=O)c4cccnc4)ccc3O[C@@H]2[C@@H](CO)O1)NC1CCCC1 the results were DENV2 CPE rescue 12.5 and E-selectin induc 0.1.
For O=C(NCc1nc2ccccc2[nH]1)C1=C[C@@H](c2csc3ccccc23)C[C@@H](OCCCCO)O1 the results were C2C12 statin -9.7, DENV2 CPE rescue -5.7 and E-selectin induc 0.0.
`O=C(C1CCCC1)N1CC2(C1)[C@H](c1ccccc1)[C@@H](CO)N2CCC(F)(F)F` gave DENV2 CPE rescue -1.3 and E-selectin induc -0.1.
`COc1ccc(NC(=O)N2CCCCN3[C@H](CO)[C@@H](c4ccc(C5=CCCC5)cc4)[C@@H]3C2)cc1` gave DENV2 CPE rescue 11.8.
C[C@H]1CN([C@@H](C)CO)S(=O)(=O)c2ccc(C#CC3CC3)cc2O[C@H]1CN(C)C(=O)CN(C)C was read as C2C12 statin 11.2, DENV2 CPE rescue -6.2 and E-selectin induc 0.2.
Screening O=C(Cc1ccncc1)NCC[C@@H]1CC[C@@H](NC(=O)Nc2cccc(F)c2)[C@@H](CO)O1 returned C2C12 statin 3.1, DENV2 CPE rescue 22.7* and E-selectin induc -0.1.
Screening COC(=O)C1=C(C)N(Cc2ccc(Cl)cc2)C(=S)NC1c1cccc(Br)c1 (configuration not stated) returned DENV2 CPE rescue -9.8 and E-selectin induc 1.3.
`COc1ccc(-c2cc(=O)oc3cc(OC(C)C(=O)NCCCn4ccnc4)ccc23)cc1` (configuration not stated) gave C2C12 statin -1.3 and DENV2 CPE rescue inconclusive.
For CC(C)c1ccc(S(=O)(=O)N2CCN(C(=O)n3ccnc3)CC2)cc1 the results were C2C12 statin -5.8, DENV2 CPE rescue 31.1* and E-selectin induc -0.3.
`Cc1noc(C)c1NC(=O)Nc1cccc2c1O[C@H](CN(C)S(=O)(=O)c1ccccc1)[C@@H](C)CN([C@@H](C)CO)C2=O` gave C2C12 statin -21.9 and E-selectin induc 0.0.
For O=C(C[C@@H]1CC[C@H]2[C@@H](COC[C@H](O)CN2C(=O)Nc2ccc(F)cc2)O1)NC1Cc2ccccc2C1 the results were C2C12 statin 17.2, DENV2 CPE rescue 24.5* and E-selectin induc -0.1.
Screening C[C@@H]1CCCCO[C@H](CN(C)C(=O)NC2CCCCC2)[C@@H](C)CN([C@@H](C)CO)C(=O)c2cc(NS(=O)(=O)c3ccccc3)ccc2O1 returned DENV2 CPE rescue -13.3 and E-selectin induc -0.2.
O=C(NCCC1=CCCCC1)C1COc2ccccc2O1 (configuration not stated) was read as C2C12 statin 146.3*.
Cc1noc(C)c1NC(=O)Nc1cccc2c1O[C@@H](CN(C)C(=O)Nc1ccc(C(F)(F)F)cc1)[C@H](C)CN([C@@H](C)CO)C2=O was read as C2C12 statin -7.9, DENV2 CPE rescue -1.4 and E-selectin induc 0.0.
Screening C[C@@H]1CN([C@@H](C)CO)C(=O)c2cc(NS(C)(=O)=O)ccc2O[C@@H](C)CCCCO[C@@H]1CN(C)C returned C2C12 statin -5.6, DENV2 CPE rescue inconclusive and E-selectin induc -0.1.
Screening CO[C@H]1CN(C)C(=O)c2cc(NC(=O)c3ccc(-c4ccccc4)cc3)ccc2OC[C@@H](C)NC[C@@H]1C returned C2C12 statin -219.9, DENV2 CPE rescue 1.8 and E-selectin induc 0.2.
`Cc1noc(C)c1NC(=O)Nc1ccc2c(c1)CC(=O)N([C@H](C)CO)C[C@H](C)[C@@H](CN(C)Cc1ccc(Oc3ccccc3)cc1)O2` gave C2C12 statin 103.4*, DENV2 CPE rescue -4.4 and E-selectin induc -11.0.
O=C(C[C@@H]1C=C[C@H](NC(=O)Nc2ccc(C(F)(F)F)cc2)[C@@H](CO)O1)NCc1ccccn1 was read as C2C12 statin -5.8, DENV2 CPE rescue 0.4 and E-selectin induc 0.3.
Screening O=C(CN1CCC(c2nc3ccccc3s2)CC1)NCc1ccccc1 returned C2C12 statin 113.0* and E-selectin induc 0.9.
Cc1noc(C)c1S(=O)(=O)Nc1ccc2c(c1)C(=O)N([C@H](C)CO)C[C@@H](C)[C@@H](CN(C)Cc1ccc(Oc3ccccc3)cc1)O2 was read as C2C12 statin 64.2, DENV2 CPE rescue -1.8 and E-selectin induc -6.3.
CCCNC(=O)N[C@@H]1CC[C@H](CCn2cc(C3CCCC3)nn2)O[C@H]1CO was read as C2C12 statin 14.8, DENV2 CPE rescue 5.8 and E-selectin induc -0.1.
Screening Fc1ccc(CSc2ncnc3nc[nH]c23)cc1 returned C2C12 statin 157.9*, DENV2 CPE rescue 16.1 and E-selectin induc -0.1.
`CCNC(=O)[C@@H]1[C@@H](CO)[C@@H]2Cn3c(ccc(/C=C/c4ccccc4)c3=O)[C@H]1N2` gave C2C12 statin 22.6, DENV2 CPE rescue -13.4 and E-selectin induc 0.3.
